Measurements gathered from unrelated publications.
SLC6A3: Sodium-dependent dopamine transporter (SLC6A3, Homo sapiens, UniProt Q01959)
DRD3: D(3) dopamine receptor (DRD3, Homo sapiens, UniProt P35462)
PDE10A: cAMP and cAMP-inhibited cGMP 3',5'-cyclic phosphodiesterase 10A (PDE10A, Homo sapiens, UniProt Q9Y233)

Compound	target	assay	test system	setting	quantity	value
COc1ccc2oc(-c3ccc4nc(N)oc4c3)c/c(=N\c3ccccc3NC(=O)CCN)c2c1	AP2-associated protein kinase 1 (AAK1, Homo sapiens, UniProt Q2M2I8)	binding	–	1 µM	remaining binding	98%
CCOC(=O)[C@@]12C[C@@H]1[C@@H](n1ccc3c(NCCCCCc4ccccc4)nc(C#Cc4ccccc4)nc31)[C@H](O)[C@@H]2O	SLC6A3	ligand displacement, radioligand	–	10 µM	inhibition	63%
Cc1[nH]c(C)c(S(=O)(=O)Nc2ccc(C(F)(F)F)c(Br)c2)c1C(=O)N1CCCC1	DRD3	β-arrestin recruitment, agonist	–	90 min	Emax	91%
N#CC[C@@]12C[C@@H]1[C@@H](n1cnc3c(Nc4ccccc4)nc(I)nc31)[C@H](O)[C@@H]2O	SLC6A3	ligand displacement, radioligand	–	10 µM	inhibition	54%
c1ccc(-c2cccc(Cc3ccnc4cc(C5COC5)ccc34)c2)cc1	PDE10A	enzyme activity, inhibitor, FP	–	0.1 µM	inhibition	3%
C1=C/COCc2cc(ccc2OCCN2CCCC2)Nc2nccc(n2)-c2cccc(c2)COC/1	Serine/threonine-protein kinase D1 (PRKD1, Homo sapiens, UniProt Q15139)	binding	–	0.1 µM	remaining binding	100%
COc1cc2ncnc(Cc3cccc(-c4ccc(C)cc4)c3)c2cc1OC	PDE10A	enzyme activity, inhibitor, FP	–	0.1 µM	inhibition	78%
CCOC(=O)[C@@]12C[C@@H]1[C@@H](n1cnc3c(NCCCCCc4ccccc4)nc(C#Cc4ccc(Cl)s4)nc31)[C@H](O)[C@@H]2O	SLC6A3	transporter uptake, inhibitor, radiometric	HEK293	10 µM	inhibition	< 5%
Cc1ccc(NS(=O)(=O)c2c(C)[nH]c(C)c2C(=O)N2CCC2)cc1Cl	DRD3	β-arrestin recruitment, agonist	–	90 min	Emax	96%
N#CC[C@@]12C[C@@H]1[C@@H](n1cnc3c(NCCCCCc4ccccc4)nc(I)nc31)[C@H](O)[C@@H]2O	SLC6A3	ligand displacement, radioligand	–	10 µM	inhibition	23%
COc1ccc2ccnc(Cc3cccc(-c4ccccc4)c3)c2c1	PDE10A	enzyme activity, inhibitor, FP	–	0.1 µM	inhibition	5%
Cc1ccc(NS(=O)(=O)c2c(C)[nH]c(C)c2C(=O)N2CCC(F)(F)C2)cc1Cl	DRD3	β-arrestin recruitment, agonist	–	90 min	Emax	95%
COc1ccc2c(Cc3ccc(OC)c(OC)c3)nccc2c1	PDE10A	enzyme activity, inhibitor, FP	–	0.1 µM	inhibition	25%
Cc1[nH]c(C)c(S(=O)(=O)Nc2ccc(C(F)(F)F)c(Cl)c2)c1C(=O)N1CCC(O)C1 (stereo not drawn)	DRD3	β-arrestin recruitment, agonist	–	90 min	Emax	89%
COc1ccc(C(=O)c2ncnc3cc(OC)c(OC)cc23)cc1	PDE10A	enzyme activity, inhibitor, FP	–	0.1 µM	inhibition	39%
Cc1[nH]cc(S(=O)(=O)Nc2ccc(C(F)(F)F)c(Cl)c2)c1C(=O)N(C)C	DRD3	β-arrestin recruitment, agonist	–	90 min	Emax	83%
CNC(=O)[C@@]12C[C@@H]1[C@@H](n1cnc3c(Nc4ccccc4)nc(C#Cc4ccc(Cl)s4)nc31)[C@H](O)[C@@H]2O	SLC6A3	ligand displacement, radioligand	–	10 µM	inhibition	84%
COc1cc2ncnc(Cc3cccc(-c4ccc(CO)cc4)c3)c2cc1OC	PDE10A	enzyme activity, inhibitor, FP	–	0.1 µM	inhibition	66%
Cc1[nH]c(C)c(S(=O)(=O)Nc2cc(Cl)cc(C(F)(F)F)c2)c1C(=O)N1CCC(F)(F)C1	DRD3	β-arrestin recruitment, agonist	–	90 min	Emax	101%
COc1cc2ncnc(Cc3cccc(Cl)c3)c2cc1OC	PDE10A	enzyme activity, inhibitor, FP	–	0.1 µM	inhibition	68%
Cc1[nH]c(C)c(S(=O)(=O)Nc2ccc(C(F)(F)F)c(Cl)c2)c1C(=O)N1CCCC1	DRD3	β-arrestin recruitment, agonist	–	90 min	Emax	92%
CCOC(=O)[C@@]12C[C@@H]1[C@@H](n1ccc3c(NCCCCc4ccccc4)nc(C#Cc4ccccc4)nc31)[C@H](O)[C@@H]2O	SLC6A3	ligand displacement, radioligand	–	10 µM	inhibition	66%
CCCCC(=O)Nc1ccc(-c2ccc3ncn(CCC)c(=O)c3c2)cn1	Dual specificity protein kinase CLK4 (CLK4, Homo sapiens, UniProt Q9HAZ1)	binding, competition with immobilised ligand	–	0.5 µM	remaining binding	86%
N#C[C@@]12C[C@@H]1[C@@H](n1cnc3c(Nc4ccc(Cl)c(Cl)c4)nc(I)nc31)[C@H](O)[C@@H]2O	SLC6A3	ligand displacement, radioligand	–	10 µM	inhibition	-9%
Cc1[nH]c(C)c(S(=O)(=O)Nc2ccc(C(F)(F)F)c(Cl)c2)c1C(=O)NCC(F)(F)F	DRD3	β-arrestin recruitment, agonist	–	90 min	Emax	98%
COc1cc2ccnc(Cc3ccc4cnn(C)c4c3)c2cc1OC	PDE10A	enzyme activity, inhibitor, FP	–	0.1 µM	inhibition	69%
CCOC(=O)[C@@]12C[C@@H]1[C@@H](n1cnc3c(NCCCCCCc4ccccc4)nc(I)nc31)[C@H](O)[C@@H]2O	SLC6A3	ligand displacement, radioligand	–	10 µM	inhibition	73%
